Reference: ChEMBL document CHEMBL5316292 (J Med Chem, 2023)
Active and inactive are the calls of the source. The calls are words filed in the database; no cut-off is given here.

Tests used:
[1] = molecular target: T1, Bromodomain-containing protein 3 (Homo sapiens, UniProt Q15059); test: Binding affinity to human partial length BRD3 BD2 (G306 to P416 residues) expressed in bacterial expression system assessed as change in melting temperature at 50 uM at 20 to 85 degreeC by SYPRO orange staining based thermal shift assay
Method in brief: (§1)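 DSF thermal shift. 10 µM BD in 50 mM HEPES, 500 mM NaCl pH 7.5, with 50 µM compound or DMSO-matched control and 1:1000 Sypro Orange (ex 465/em 590 nm). Ramp 20–85 °C at 0.03 °C/s. Tm taken as the midpoint between fluorescence max and min. At least three independent experiments, SEM in °C.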
Target sequence in this assay (Q15059 2-726 limits assumed): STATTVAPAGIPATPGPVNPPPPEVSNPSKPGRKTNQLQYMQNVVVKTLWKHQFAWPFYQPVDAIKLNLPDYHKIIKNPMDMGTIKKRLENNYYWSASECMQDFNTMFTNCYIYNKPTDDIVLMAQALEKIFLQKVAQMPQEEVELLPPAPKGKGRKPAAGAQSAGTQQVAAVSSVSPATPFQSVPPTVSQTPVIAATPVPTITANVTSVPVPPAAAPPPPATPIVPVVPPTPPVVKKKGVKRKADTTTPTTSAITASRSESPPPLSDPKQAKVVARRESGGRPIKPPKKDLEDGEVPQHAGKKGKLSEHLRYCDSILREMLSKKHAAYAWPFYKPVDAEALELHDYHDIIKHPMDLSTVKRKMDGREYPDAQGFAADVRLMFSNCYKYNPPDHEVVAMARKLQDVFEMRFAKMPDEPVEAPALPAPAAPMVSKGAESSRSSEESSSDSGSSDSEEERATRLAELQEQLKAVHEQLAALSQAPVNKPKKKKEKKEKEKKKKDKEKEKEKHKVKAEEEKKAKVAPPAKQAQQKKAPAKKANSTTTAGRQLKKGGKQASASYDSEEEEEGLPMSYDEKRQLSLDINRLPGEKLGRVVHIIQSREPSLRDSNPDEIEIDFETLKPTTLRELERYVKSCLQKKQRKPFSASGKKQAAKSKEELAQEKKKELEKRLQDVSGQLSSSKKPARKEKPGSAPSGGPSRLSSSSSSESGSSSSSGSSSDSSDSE

[2] = molecular target: T2, Bromodomain testis-specific protein (Homo sapiens, UniProt Q58F21); test: Binding affinity to human partial length BRDT BD1 (N21 to E137 residues) expressed in bacterial expression system using H4K5acIC8acK12acK16ac-biotinylated peptide as substrate preincubated for 30 mins followed by substrate addition by AlphaScreen assay
Method in brief: (§2)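 AlphaScreen. Biotinylated H4K5acK8acK12acK16ac peptide added at equal concentration to protein for 30 min. Donor and acceptor beads (25 µg/mL each) added, ≥1 h in the dark. Triplicate, curve-fitted, SEM.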

[3] = molecular target: T2, Bromodomain testis-specific protein; test: Binding affinity to human partial length BRDT BD1 (N21 to E137 residues) expressed in bacterial expression system assessed as change in melting temperature at 50 uM at 20 to 85 degreeC by SYPRO orange staining based thermal shift assay; method in brief: as §1
[4] = molecular target: T2, Bromodomain testis-specific protein; test: Binding affinity to human partial length BRDT BD2 (K250 to E382 residues) expressed in bacterial expression system assessed as change in melting temperature at 50 uM at 20 to 85 degreeC by SYPRO orange staining based thermal shift assay; method in brief: as §1
[5] = molecular target: T1, Bromodomain-containing protein 3; test: Binding affinity to human partial length BRD3 BD1 (P24 to E144 residues) expressed in bacterial expression system using H4K5acIC8acK12acK16ac-biotinylated peptide as substrate preincubated for 30 mins followed by substrate addition by AlphaScreen assay; method in brief: as §2
Target sequence in this assay (Q15059 whole entry, the tested form may be a part): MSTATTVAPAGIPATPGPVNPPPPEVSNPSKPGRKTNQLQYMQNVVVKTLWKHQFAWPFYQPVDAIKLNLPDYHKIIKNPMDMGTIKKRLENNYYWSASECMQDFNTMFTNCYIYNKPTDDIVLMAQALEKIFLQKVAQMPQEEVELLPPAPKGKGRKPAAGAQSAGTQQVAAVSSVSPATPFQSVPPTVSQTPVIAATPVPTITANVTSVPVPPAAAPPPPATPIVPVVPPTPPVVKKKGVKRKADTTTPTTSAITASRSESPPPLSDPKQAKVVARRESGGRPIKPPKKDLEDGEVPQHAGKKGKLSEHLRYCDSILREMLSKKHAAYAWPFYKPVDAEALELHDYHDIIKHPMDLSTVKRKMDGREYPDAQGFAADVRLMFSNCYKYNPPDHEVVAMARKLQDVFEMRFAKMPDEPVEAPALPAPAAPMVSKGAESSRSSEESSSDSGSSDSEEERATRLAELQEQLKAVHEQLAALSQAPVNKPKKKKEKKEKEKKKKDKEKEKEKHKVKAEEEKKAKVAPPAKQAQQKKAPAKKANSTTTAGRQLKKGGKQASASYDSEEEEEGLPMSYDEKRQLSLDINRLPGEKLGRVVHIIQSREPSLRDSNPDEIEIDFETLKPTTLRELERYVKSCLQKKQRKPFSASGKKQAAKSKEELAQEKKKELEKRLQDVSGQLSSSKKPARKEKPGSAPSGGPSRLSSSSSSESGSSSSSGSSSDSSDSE

[6] = molecular target: T1, Bromodomain-containing protein 3; test: Binding affinity to human partial length BRD3 BD2 (G306 to P416 residues) expressed in bacterial expression system using H4K5acIC8acK12acK16ac-biotinylated peptide as substrate preincubated for 30 mins followed by substrate addition by AlphaScreen assay; method in brief: as §2
Target sequence in this assay (Q15059 whole entry, the tested form may be a part): as above

[7] = molecular target: T3, Bromodomain-containing protein 4 (Homo sapiens, UniProt O60885); test: Binding affinity to human partial length BRD4 BD1 (N44 to E168 residues) expressed in bacterial expression system using H4K5acIC8acK12acK16ac-biotinylated peptide as substrate preincubated for 30 mins followed by substrate addition by AlphaScreen assay
[8] = molecular target: T1, Bromodomain-containing protein 3; test: Binding affinity to 6His-tagged BRD3-BD1 (unknown origin) by MST assay
Method in brief: (§3)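 His6-tagged BD (80 nM) after size-exclusion, labelled 1:1 with 10 nM Red-tris-NTA in PBST (0.05% Tween-20) for 30 min at room temperature, then centrifuged. Mixed with an equal volume of serially diluted compound. Thermophoresis read at 40% LED/MST power. Triplicate data curve-fitted, error as SEM.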
Target sequence in this assay (Q15059 whole entry, the tested form may be a part): as above

[9] = molecular target: T1, Bromodomain-containing protein 3; test: Binding affinity to 6His-tagged BRD3-BD2 (unknown origin) by MST assay; method in brief: as §3
Target sequence in this assay (Q15059 whole entry, the tested form may be a part): as above

VCaP [10] = test: Antiproliferative activity against AR-positive human VCaP cells assessed as reduction in cell viability measured after 72 hrs by MTS assay; assay type: functional, cell-based
Method in brief: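 VCaP cells in 96-well plates, compound serially diluted in DMSO and run in triplicate wells for 72 h. MTS reagent added for 2 h, absorbance read at 490 nm. % cytotoxicity = (A_medium − A_treatment)/A_medium × 100. EC50 and SD taken from dose-response curves, at least three independent experiments.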

PC-3 = test: Antiproliferative activity against androgen-insensitive human PC-3 cells assessed as reduction in cell viability measured after 72 hrs by MTS assay; assay type: functional, cell-based; conditions: PC-3, 72 h
Method in brief: (§4)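 MTS viability assay run in triplicate wells. Serial dilutions in DMSO were given, with DMSO as negative control and doxorubicin as positive control, and incubated 72 h. MTS reagent was added for 2 h and absorbance read at 490 nm. % cytotoxicity = (A_medium − A_treatment)/A_medium × 100. EC50 ± SD was taken from dose-response curves of at least three independent experiments.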

[11] = Cytotoxicity against HFF cells assessed as reduction in cell viability measured after 72 hrs by MTS assay; assay type: toxicity, cell-based; conditions: human; method in brief: as §4
VCaP [12] = test: Downregulation of BRD3 mRNA levels in human VCaP cells at 25 to 2500 nM incubated for 24 hrs by qRT-PCR analysis; assay type: functional, cell-based; conditions: dose 25-2500 nM
Method in brief: (§5)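 VCaP cells grown to 50% confluence, then treated with compound or DMSO (Methods state 16 h, legend states 24 h). Total RNA isolated, cDNA made from 1 µg RNA, SYBR Green qPCR run in triplicate. Expression by ΔΔCt, normalised to GAPDH. Three independent experiments, SEM.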

VCaP [13] = test: Downregulation of PSA […] expression in human VCaP cells incubated for 24 hrs by qRT-PCR analysis; assay type: functional, cell-based; conditions: dose 25-2500 nM; method in brief: as §5
[14] = molecular target: T3, Bromodomain-containing protein 4; test: Induction of BRD4 degradation in human MDA-MB-231 cells at 0.025 to 2.5 uM incubated for 24 hrs by qRT-PCR analysis; assay type: cell-based; conditions: dose 0.025-2.5 µM
Method in brief: (§6)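 MDA-MB-231 cells treated for 24 h at doses rising tenfold from 25 nM to 2.5 µM. Gene expression measured by qRT-PCR. SEM, n = 3.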

MDA-MB-231 = test: Effect on BET mRNA levels in human MDA-MB-231 cells at 0.025 to 2.5 uM incubated for 24 hrs by qRT-PCR analysis; assay type: functional, cell-based; conditions: dose 0.025-2.5 µM; method in brief: as §6
[15] = molecular target: T1, Bromodomain-containing protein 3; test: Induction of BRD3 degradation in human MDA-MB-231 cells assessed as decrease in BET half life at 10 uM incubated for 8 hrs in presence of cycloheximide by immunoblotting analysis; assay type: cell-based
Method in brief: (§7)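 MDA-MB-231 time-course. Cells given 50 µg/mL cycloheximide plus DMSO, or 50 µg/mL cycloheximide plus 10 µM compound. RIPA lysates immunoblotted for BRD2, BRD3 and BRD4 with GAPDH as control.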
Target sequence in this assay (Q15059 2-726 limits assumed): as the sequence (Q15059 2-726 limits assumed) above

[16] = molecular target: T3, Bromodomain-containing protein 4; test: Induction of BRD4 degradation in human MDA-MB-231 cells assessed as decrease in BET half life at 10 uM incubated for 8 hrs in presence of cycloheximide by immunoblotting analysis; assay type: cell-based; method in brief: as §7
[17] = molecular target: T1, Bromodomain-containing protein 3; test: Induction of BRD3 degradation in human MDA-MB-231 cells at 10 uM incubated for 8 hrs in presence of MG132 by immunoblotting analysis; assay type: cell-based
Target sequence in this assay (Q15059 2-726 limits assumed): as above

[18] = molecular target: T3, Bromodomain-containing protein 4; test: Induction of BRD4 degradation in human MDA-MB-231 cells at 10 uM incubated for 8 hrs in presence of MG132 by immunoblotting analysis; assay type: cell-based
[19] = molecular target: T3, Bromodomain-containing protein 4; conditions: dose 50.0 µM
[20] = molecular target: T3, Bromodomain-containing protein 4; conditions: dose 50.0 µM; remark: listed apart in the source

CC(=O)OC[C@]12CC[C@H]3[C@@H](C[C@H]4O[C@]45CC=CC(=O)[C@]35C)[C@]1(O)CC[C@@]2(O)[C@@](C)(O)[C@H]1CC(C)=C(C)C(=O)O1
ΔTm [1]: 7.45 °C | IC50 [2]: 0.403 µM | ΔTm [3]: 9.57 °C | ΔTm [4]: 7.58 °C | IC50 [5]: 0.00711 µM | IC50 [6]: 0.108 µM | IC50 [7]: 0.0179 µM | Kd [8]: 0.0141 µM | Kd [9]: 0.149 µM | EC50 (VCaP [10]): 0.0305 µM | EC50 (PC-3): 0.063 µM | EC50 at 72 h [11]: > 2 µM | Activity (VCaP [12]): inactive | Activity (VCaP [13]): Dose-Dependent Effect | Activity [14]: inactive | Activity (MDA-MB-231): inactive | Activity [15]: Active | Activity [16]: Active | Activity [17]: inactive | Activity [18]: inactive | ΔTm [19]: 11.8 °C | ΔTm [20]: 7.33 °C
